MMP-13 inhibitor = MMP13 (human) collagenase inhibition; 65,000 tested, 0.07% active; MMP-13 fTHP FRET cleavage, Mca fluorescence; inhibition, % at 4 µM;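 active = inhibition above the mean of compound-free control plate wells plus 3 SD, cut at about 14% in these data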;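 note: 0% = DMSO wells and 100% = wells with reference MMP-13 inhibitor after basal subtraction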
ROCK2 inh = ROCK2 (human) kinase inhibition; AID 604; inhibition, % at 6 µM; purified ROCK2, Kinase-Glo ATP depletion luminescence; 60,000 tested, 0.35% active; O75116;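 active = inhibition above the screen-wide mean inhibition plus 3 SD, cut at about 18% in these data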;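 note: plate controls were DMSO wells for no effect and Y-27632 control wells after no-enzyme background subtraction for full effect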
Target sequence (O75116 whole entry, looked up): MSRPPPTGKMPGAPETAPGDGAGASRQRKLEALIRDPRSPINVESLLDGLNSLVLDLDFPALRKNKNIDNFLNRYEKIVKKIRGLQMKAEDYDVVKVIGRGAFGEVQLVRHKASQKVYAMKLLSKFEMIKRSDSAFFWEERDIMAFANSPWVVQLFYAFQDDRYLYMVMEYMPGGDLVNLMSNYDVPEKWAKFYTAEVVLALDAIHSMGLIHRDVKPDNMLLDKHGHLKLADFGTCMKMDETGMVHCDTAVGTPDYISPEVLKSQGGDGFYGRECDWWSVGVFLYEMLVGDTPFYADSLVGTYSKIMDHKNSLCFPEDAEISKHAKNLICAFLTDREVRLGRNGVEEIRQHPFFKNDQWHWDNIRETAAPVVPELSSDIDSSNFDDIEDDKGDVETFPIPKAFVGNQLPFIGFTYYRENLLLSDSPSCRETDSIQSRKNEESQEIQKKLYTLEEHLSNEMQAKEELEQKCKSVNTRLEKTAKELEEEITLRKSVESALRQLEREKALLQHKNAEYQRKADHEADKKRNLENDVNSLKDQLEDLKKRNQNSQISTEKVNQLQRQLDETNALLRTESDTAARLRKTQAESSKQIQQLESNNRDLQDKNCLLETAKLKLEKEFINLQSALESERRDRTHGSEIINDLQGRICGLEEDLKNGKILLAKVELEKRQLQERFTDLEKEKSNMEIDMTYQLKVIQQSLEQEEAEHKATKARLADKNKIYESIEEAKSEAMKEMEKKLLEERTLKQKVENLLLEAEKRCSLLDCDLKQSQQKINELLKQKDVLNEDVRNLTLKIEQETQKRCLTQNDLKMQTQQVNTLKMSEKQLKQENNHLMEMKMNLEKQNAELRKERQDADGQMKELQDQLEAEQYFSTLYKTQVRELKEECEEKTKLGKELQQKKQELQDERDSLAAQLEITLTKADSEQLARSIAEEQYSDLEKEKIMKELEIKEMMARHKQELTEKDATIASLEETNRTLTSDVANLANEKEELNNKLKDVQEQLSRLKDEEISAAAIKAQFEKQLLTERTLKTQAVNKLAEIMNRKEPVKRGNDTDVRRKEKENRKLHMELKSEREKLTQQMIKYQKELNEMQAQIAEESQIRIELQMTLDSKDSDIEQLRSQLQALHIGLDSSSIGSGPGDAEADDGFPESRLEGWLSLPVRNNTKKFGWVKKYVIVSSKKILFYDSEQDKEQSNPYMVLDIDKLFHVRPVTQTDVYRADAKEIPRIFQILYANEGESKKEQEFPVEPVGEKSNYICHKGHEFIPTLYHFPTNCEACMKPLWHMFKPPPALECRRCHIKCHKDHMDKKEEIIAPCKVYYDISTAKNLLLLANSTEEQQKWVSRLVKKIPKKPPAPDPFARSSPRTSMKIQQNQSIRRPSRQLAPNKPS
RORa activator = activators of human nuclear receptor RORA; CHO-K1 Gal4-RORA LBD luciferase reporter, luminescence; percent increase over mock-subtracted basal signal; activation, % at 10 µM; 65,000 tested, 1.5% active; AID 560;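 active = activation above the mean of all tested compounds plus 3 SD, cut at about 49% in these data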;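 note: 0% = DMSO-treated RORA cells and 100% = added signal equal to DMSO minus mock-transfected cells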
PKA inh = inhibitors of human protein kinase A. PKA Kemptide phosphorylation, Kinase-Glo ATP luminescence. inhibition, % at 6 µM. 65,000 tested, 0.1% active. AID 524;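 active = inhibition above the screen-wide mean inhibition plus 3 SD, cut at about 21% in these data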
SF-1 act = activators of human nuclear receptor SF-1; 65,000 tested, 1.9% active; activation, % at 10 µM; Q13285; CHO-K1 Gal4-SF-1 LBD luciferase reporter; % increase over DMSO SF-1-specific signal;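 active = activation above the mean activation of all tested compounds plus 3 SD, cut at about 50% in these data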
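material = CHO-K1 cells with Gal4–hSF-1 LBD chimera plus Gal4-driven luciferase | compound = 10 µM single point, 1% DMSO | incubation = 20 h compound exposure at 37 °C after 1 h cell settling | measured by = SteadyLite luciferase luminescence | evaluation = percent activation relative to DMSO median and mock-transfected background | control set = DMSO negative control and −SF1 background wells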
JNK3 blocker = inhibitors of human JNK3 kinase; inhibition, % at 8 µM; AID 746; purified JNK3 kinase activity, HTS; 60,000 tested, 0.61% active; in the data active = inhibition above about 17%;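 note: 0% = DMSO and 100% = reference inhibitor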
* marks the source's active call; other numbers are inactive results; i = inactive; . = no result shown. Sampled rows, rich in hits. Any-hit rate of the full collection: about 3.4%.

SMILES	MMP-13 inhibitor	ROCK2 inh	RORa activator	PKA inh	SF-1 act	JNK3 blocker
COC(=O)c1ccc(N2C(=O)CC(SCCN)C2=O)cc1 (stereo not drawn)	-4	9	51*	4	42	2
Cc1ccc(OCc2nc(-c3ccccc3)no2)c(C)c1	3	0	40	-5	59*	-2
O=C(NC1CCCCC1)c1cc2nc3c(c(C(F)(F)F)n2n1)CCCC3	3	6	34	6	50*	3
CCOC(=O)N1CCN(C(=O)CSCC(=O)N=c2sc3ccccc3n2C)CC1	4	.	-10	2	-11	.
Brc1ccc(-c2nc(-c3ccccn3)no2)o1	-4	-17	-49	-14	-42	3
O=C(N(c1ccccc1)c1ccccc1)n1ccnc1	-20	1	-19	2	-10	7
CCn1cc(C(=O)NCCCN(C)c2ccccc2)c(=O)c2cc(S(=O)(=O)N(C)C)ccc21	-1	4	20	7	1	-4
CC(=O)c1ccc(-c2nc3ccccc3n2C)o1	i	-26	28	1	25	3
CCOc1ccccc1Oc1coc2cc(OC(=O)c3ccco3)ccc2c1=O	-9	1	4	-4	13	-9
O=c1oc2ccccc2n1CCCOc1ccccc1	-5	2	49*	1	57*	1
CCCn1c(C)cc(C(=O)CSc2nnc3n(CCC)c(=O)c4ccccc4n23)c1C	0	2	-17	1	2	4
CN(C)S(=O)(=O)c1ccc(S(=O)(=O)N(Cc2ccccn2)Cc2ccco2)cc1	0	1	-10	6	-13	1
Cc1cccc(N2CCN(C(=O)CCCOc3ccccc3)CC2)c1C	-2	6	30	7	48	1
CC(C)c1nc(SCC(=O)NCc2ccc3c(c2)OCO3)c2c(=O)n(C)c(=O)n(C)c2n1	3	-3	0	3	0	0
Cn1ncc2c(NCc3ccccc3)ncnc21	-1	0	8	1	3	18*
Nc1ccc2nc(-c3ccc(Cl)cc3)[nH]c2c1	-242	-1	82*	5	64*	-16
CCn1c(Cn2nnc(-c3ccccc3)n2)nnc1SCC(=O)Nc1cccc(C(C)=O)c1	-1	5	3	1	-5	3
CC(C)(C)n1ncc2c(=O)n(CC(=O)NCc3ccc(F)cc3)cnc21	-3	2	67*	-6	92*	-4
COc1ccc2ncn(-c3ccccc3)c2c1	0	-2	-30	11	-5	30*
CSc1ncccc1C(=O)OCc1ccccc1	1	6	46	18	30	5
c1ccc(-c2csc3nnc(SCc4ccc5c(c4)OCO5)n23)cc1	0	1	4	-1	-5	5
CCOC(=O)c1sc(NC(=O)c2ccc(Cl)s2)cc1C	8	5	78*	7	54*	5
OC1(c2cccc(C(F)(F)F)c2)CCN(c2ncnc3c2[nH]c2ccccc23)CC1	-51	6	-24	7	-22	-7
c1cncc(-c2nc(-c3ccc4c(c3)OCO4)cs2)c1	-3	.	40	-2	49	.
Cc1ccc2c(COC(=O)C3=COCCO3)cc(=O)oc2c1	-5	0	38	0	67*	-4
SMILES	MMP-13 inhibitor	ROCK2 inh	RORa activator	PKA inh	SF-1 act	JNK3 blocker
CN(C)/C=N/c1ncnc2c1cnn2-c1ccc(C(F)(F)F)cn1	3	0	-2	6	82*	2
Cc1ccc2cccc(Oc3cnccn3)c2n1	-2	6	-17	11	-2	4
O=C(NC1CC1)c1cc2c(s1)-c1ccccc1OC2	i	2	32	0	18	-6
COc1ccc(-c2nc(C#N)c(NCc3ccc(C)cc3)o2)cc1OC	-156	-4	-1	-2	4	-7
CC(C)C(=O)Nc1cccc(NC(=O)CCN2C(=O)c3ccccc3S2(=O)=O)c1	3	0	-17	-7	-12	4
O=C(Nc1cccc(-c2nnc(-c3ccccc3)o2)c1)C1CCCCC1	2	8	49*	7	53*	-4
COc1ccccc1Oc1coc2cc(O)ccc2c1=O	-24	10	-9	11	9	2
Cc1nc(SCC(=O)N2CCN(c3ccccc3)CC2)c2c(=O)n(C)c(=O)n(C)c2n1	-3	1	-16	-2	-4	-2
COc1ccccc1C(=O)Nc1ccc2oc(-c3ccc(F)cc3)nc2c1	-15	-4	65*	-6	42	-1
COC(=O)c1c(-c2ccncc2)csc1NC(=O)c1ccoc1C	0	16	48	0	64*	-2
O=C(NC1CCCCCC1)C1CCN(C(=O)Cc2ccccc2)CC1	3	3	-5	2	-17	3
CCc1nnc(NC(=O)C2CCCN2C(=O)NC2CCCCC2)s1 (stereo not drawn)	0	4	-3	15	12	4
Nc1cccc2cnccc12	-6	26*	9	-6	-18	-6
Cc1csc2nc(CNC(=O)c3ccco3)cn12	1	0	42	-6	52*	5
O=C(Cc1cccs1)Nc1nc2ccccc2s1	1	-1	58*	-4	39	16
O=C(Nc1ccc2nc3n(c(=O)c2c1)CCCCC3)c1ccccn1	2	1	54*	0	28	-3
O=C(CSc1nc2ccccc2[nH]1)c1ccc2c(c1)OCO2	6	5	51*	9	40	-3
Cc1ccc(C)c(N2CCN(c3cc(C)nc4nnnn34)CC2)c1	4	1	4	-2	-21	3
Cc1ccc(Nc2nc(=O)c3cccnc3s2)cc1	0	-5	50*	-2	53*	0
CC1(C)CNC(=O)c2sc(N3CCCCC3)nc2C1	7	5	51*	13	30	2
Cc1ccc(C(=O)Nc2ccc(O)c(C(=O)O)c2)o1	0	6	-10	9	6	4
CCCc1cc(C(=O)NCc2ccc(OC)cc2)no1	2	3	49*	7	29	1
Nc1nc(N)c2sc3nc4c(cc3c2n1)CCC4	-10	13	56*	12	57*	-1
OC1(c2cccc(C(F)(F)F)c2)CCN(c2ccc(-c3ccccc3)nn2)CC1	3	.	66*	4	38	.
CCOC(=O)c1ccc2[nH]c3c(c2c1)CCCCC3=O	-2	6	47	15	35	24*
c1ccc(CCNc2ncnc3c2cnn3-c2ccccc2)cc1	4	0	56*	-6	14	-2
COCc1cc(=O)n2[nH]c(-c3cccc(Br)c3)cc2n1	-18	5	53*	8	48	4
CCOC(=O)N1CCC(NC(=O)c2cc3cc4cc(OC)ccc4nc3o2)CC1	-219	7	18	14	7	-1
Cc1cc(NC(=O)COC(=O)C(Nc2ccc(C(F)(F)F)cc2Cl)C(C)C)no1 (stereo not drawn)	7	3	-3	6	4	-3
